From PubChem BioAssay AID623991 (Broad Institute, 2012)
Active and inactive are the calls of the source.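 How the source made its calls: active means inhibitors lowering the signal whose fitted half-maximal concentration is at most twice the top valid tested dose; inconclusive means flat curve with partial inhibition, or a poor curve fit; inactive means effect opposite to expected, flat near zero, or too weak.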

Target: PvdQ acyl-homoserine lactone acylase (Pseudomonas aeruginosa LESB58)
Test: inhibition of P. aeruginosa PvdQ enzyme – biochemical, 4-MU laurate fluorescence, dry powder, set 3, dose response (AID 623991)
Conditions: Purified PvdQ, 4-MU laurate hydrolysis; for activity change, negative = inhibition: at 19.5 µM (top of the series)
Method in brief: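 Assay system: Pseudomonas aeruginosa PvdQ acylase enzyme | Medium: Tris 50 mM pH 8.0, NaCl 50 mM, TCEP 0.2 mM, Triton X-100 | Dosing: 3-fold compound dilution series | Incubation: 30 min enzyme-compound pre-incubation, then 60 min substrate reaction, room temperature | Signal: Fluorescence, excitation 303–367 nm, emission 440–460 nm, reads at 0 and 60 min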

AC50	activity change, negative = inhibition	Compound
1270 nM		COCCC(C#N)c1ccc(F)cc1 (stereo not given)
6270 nM		COCCC(C#N)c1ccc(Cl)cc1 (stereo not given)
36.8 nM		N#CC(c1ccc(Cl)cc1)c1cccc(Cl)n1 (stereo not given)
12200 nM		N#CC(c1ccc(C(F)(F)F)c(Cl)n1)c1ccccc1OC(F)(F)F (stereo not given)
119 nM		N#CC(c1ccc(F)cc1)c1cccc(Cl)n1 (stereo not given)
589 nM		CN(C)CCCC(C#N)c1ccc(F)cc1 (stereo not given)
4.71 nM		N#CC(c1ccc(F)cc1)c1cccc(C(F)(F)F)n1 (stereo not given)
165 nM		COCCOCCC(C#N)c1ccc(F)cc1 (stereo not given)
607 nM		CCCCC(C#N)c1ccc(F)cc1 (stereo not given)
3190 nM		CCCCC(c1ccc(Cl)cc1)c1nn[nH]n1 (stereo not given)
	inactive	CCCCC(C#N)c1ccccn1 (stereo not given)
15.6 nM		N#CC(c1cccc(Cl)n1)c1ccc(Cl)cc1F (stereo not given)
	inactive	COCCNC(C#N)c1ccc(Cl)cc1 (stereo not given)
11200 nM		N#CC1c2ccc(Cl)cc2CCc2cccnc21 (stereo not given)
17900 nM		CN(C)CCCC(C#N)c1ccc(Cl)cc1 (stereo not given)
< 3 nM		N#CC(c1cccc(C(F)(F)F)n1)c1ccc(Cl)cc1F (stereo not given)
200 nM		N#Cc1cccc(C(C#N)c2ccc(F)cc2)n1 (stereo not given)
3470 nM		CCCCC(C#N)c1ccc(Cl)cn1 (stereo not given)
1070 nM		CCCCC(C#N)c1ccc(Cl)cc1 (stereo not given)
7770 nM		COCCOCCC(C#N)c1ccc(Cl)cc1 (stereo not given)
1830 nM		N#CC(c1ccc(Cl)cc1)N1CCCC1 (stereo not given)
	inactive	CCCCC(C#N)c1ccc(F)cn1 (stereo not given)
3.09 nM		N#CC(c1ccc(Cl)cc1)c1ncccc1Cl (stereo not given)
296 nM		N#CC(c1ccc(Cl)cc1)c1ccccn1 (stereo not given)
25.4 nM		N#CC(c1ccc(Cl)cc1)c1cccc(C(F)(F)F)n1 (stereo not given)
